Assay results: ChEMBL document CHEMBL1127064, “A novel series of N-(1-aminoalkylidene)carboximidamides as potential hypoglycemic agents” (1993)
The source made the active and inactive calls. The rule behind the calls is not given here.

Tests used:
[1] = tested on: Rattus norvegicus; test: Mean maximum percent lowering of glucose at a single dose of 10 mg/kg, subcutaneously using rat oral glucose tolerance test.; format: functional; settings: route subcutaneous
Outline: (§1)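 Rats given a single 10 mg/kg sc dose, calculated as free base. Blood glucose is compared with controls at each time point by unpaired Student's t-test; a significant lowering at any point (95% confidence) counts as active. Each rat's maximum percent lowering from the matched control mean is averaged to give the mean maximum percent lowering.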

[2] = organism: Rattus norvegicus; test: Effective dose to produce a 30% maximum decrease of glucose from control; format: functional
Outline: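 Rats, subcutaneous dosing at 10, 5 and 2.5 mg/kg, calculated as free base. For each rat, the maximum percent lowering of blood glucose from the control group mean at the matched time point is taken. The dose giving a 30% decrease, with its 95% CI, comes from regression of mean maximum percent decrease versus log dose (mg/kg).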

[3] = tested on: Rattus norvegicus; test: Mean maximum percent lowering of glucose was determined at a single dose of 10 mg/kg, subcutaneously using rat oral glucose tolerance test; IA = inactive; format: functional, organism-based; parameters: dose 10 mg/kg; outline: as §1

Compound `CN(C)/C(=N/C(=N/c1ccccc1)N1CCOCC1)c1ccccc1` has a Lowering [1] of 25%.
In the case of `C/N=C(\N=C(\Nc1ccccc1)N1CCCC1)C(C)C`, the Lowering [1] is reported as 43%.
With `CC/C(=N\C(=N\c1ccccc1)N1CCOCC1)N(C)C` the ED30 [2] was 5.3 mg/kg and the Lowering [1] was 43%.
`CC(=N/c1ccccc1)/N=C(/Nc1ccccc1)N1CCOCC1` showed a Lowering [1] of 26%.
`CN(C)/C(=N/C(=N/c1ccccc1)N1CCOCC1)C(C)(C)C` was tested, and the ED30 [2] was 9.6 mg/kg and the Lowering [1] was 40%.
With `CCC/N=C(C)\N=C(\Nc1ccccc1)N1CCOCC1` the ED30 [2] was 0.97 mg/kg and the Lowering [1] was 56%.
Compound `CC(=N/CCO)/N=C(/Nc1ccccc1)N1CCOCC1` has a Lowering [1] of 15%.
Compound `CC(=N)/N=C(/Nc1ccccc1)N1CCOCC1` has a Lowering [1] of 21%.
For `CC(C)/N=C(\N=C(\Nc1ccccc1)N1CCOCC1)C(C)C`, the Lowering [1] was 23%.
With `C/N=C(\N=C(\Nc1ccccc1)N1CCOCC1)C(C)C` the ED30 [2] was 1.5 mg/kg and the Lowering [1] was 52%.
With `CN(C)/C(Cc1ccccc1)=N/C(=N/c1ccccc1)N1CCOCC1` the Lowering [1] was 27%.
In the case of `C/N=C(C)\N=C(\Nc1ccccc1)N1CCOCC1`, the ED30 [2] is reported as 2.6 mg/kg and the Lowering [1] is reported as 45%.
In the case of `C/N=C(\N=C(\Nc1ccc(F)cc1)N1CCOCC1)C(C)C`, the Lowering [1] is reported as 42%.
In the case of `CC(=N/S(C)(=O)=O)/N=C(/Nc1ccccc1)N1CCOCC1`, the IA [3] is reported as “inactive”.
In the case of `C/C(=N\C(=N\c1ccccc1)N1CCOCC1)N(Cc1ccccc1)c1ccccc1`, the Lowering [1] is reported as 17%.
`C/C(=N\C(=N\c1ccccc1)N1CCOCC1)N1CCOCC1` showed a Lowering [1] of 24%.
`CC/N=C(\N=C(\Nc1ccccc1)N1CCOCC1)C(C)C` gave a Lowering [1] of 26%.
`CCC(=N/C)/N=C(/Nc1ccccc1)N1CCOCC1` showed a Lowering [1] of 42%.
In the case of `CC/N=C(C)\N=C(\Nc1ccccc1)N1CCOCC1`, the ED30 [2] is reported as 4.6 mg/kg and the Lowering [1] is reported as 48%.
Compound `C/C(=N\C(=N\c1ccccc1)N1CCOCC1)N1CCCCC1` has an ED30 [2] of 5.3 mg/kg and a Lowering [1] of 46%.
`CC(C)C(=N)/N=C(/Nc1ccccc1)N1CCOCC1` gave a Lowering [1] of 34%.
`CN1CCC/C1=N\C(=N\c1ccccc1)N1CCOCC1` [LINOGLIRIDE] gave an ED30 [2] of 6.1 mg/kg and a Lowering [1] of 34%.
For `C/C(=N\C(=N\c1ccccc1)N1CCOCC1)N(C)C`, the ED30 [2] was 6.7 mg/kg and the Lowering [1] was 38%.
With `C/C(=N\C(=N\c1ccccc1)N1CCOCC1)N1CCN(C)CC1` the IA [3] was “inactive”.
`CCCCCC/C(=N\C(=N\c1ccccc1)N1CCOCC1)N(C)C` gave a Lowering [1] of 31%.
In the case of `CCC/N=C(\N=C(\Nc1ccccc1)N1CCOCC1)C(C)C`, the Lowering [1] is reported as 31%.
With `CN/C(=N/C(=N/c1ccccc1OC)N1CCOCC1)C(C)C` the Lowering [1] was 21%.
In the case of `CC(=N/C(C)(C)C)/N=C(/Nc1ccccc1)N1CCOCC1`, the ED30 [2] is reported as 4.2 mg/kg and the Lowering [1] is reported as 45%.
For `CCCCN(C)/C(C)=N/C(=N/c1ccccc1)N1CCOCC1`, the ED30 [2] was 7.6 mg/kg and the Lowering [1] was 33%.
Compound `CN(C)/C=N/C(=N/c1ccccc1)N1CCOCC1` has a Lowering [1] of 22%.
For `CCOC(=O)C/N=C(C)\N=C(\Nc1ccccc1)N1CCOCC1`, the IA [3] was “inactive”.
`C/C(=N\C(=N\c1ccccc1)N1CCOCC1)N(C)c1ccccc1` gave a Lowering [1] of 20%.
For `CN(C)/C(=N/C(=N/c1ccccc1)N1CCOCC1)C1CCCCC1`, the Lowering [1] was 27%.
Compound `CC(=N/C(C)C)/N=C(/Nc1ccccc1)N1CCOCC1` has an ED30 [2] of 3.9 mg/kg and a Lowering [1] of 42%.
For `CC(=N/Cc1ccccc1)/N=C(/Nc1ccccc1)N1CCOCC1`, the ED30 [2] was 4.3 mg/kg and the Lowering [1] was 50%.
With `CN(C)/C(CC(C)(C)C)=N/C(=N/c1ccccc1)N1CCOCC1` the ED30 [2] was 5.9 mg/kg and the Lowering [1] was 37%.
Compound `CC(=O)N/C(C)=N/C(=N/c1ccccc1)N1CCOCC1` has a Lowering [1] of 22%.
`CC(C)/C(=N\C(=N\c1ccccc1)N1CCOCC1)N(C)C` gave an ED30 [2] of 4.3 mg/kg and a Lowering [1] of 43%.
